Experimental data as given in ChEMBL document CHEMBL1126221, “Antimitotic agents: structure-activity studies with some pyridine derivatives” (J Med Chem, 1992).

How the values were obtained:
L1210 [1] = experiment: Concentration required to inhibit proliferation of cultured lymphoid leukemia L1210 cells to 50% growth over 48 hours; format: functional, cell-based; conditions: Mus musculus, L1210, 48 h
Procedure, shortened: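 Cultured lymphoid leukemia L1210 cells were exposed to agent for 48 h. IC50 is the micromolar concentration that holds proliferation to 50% growth.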

P388 [2] = experiment: Compound was evaluated for antitumor activity against mice implanted with lymphatic leukemia P388 cells (10e6 tumor cells) after intraperitoneal administration of 200 mg/kg per injection (1-5 days); format: functional; conditions: Mus musculus, P388, ip
Procedure, shortened: (§1)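 Mice implanted ip with 10⁶ lymphocytic leukemia P388 cells; drug given ip on days 1-5. Read-out is % increase in life span (% ILS) versus untreated controls, reported at the highest nontoxic dose tested.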

P388 [3] = experiment: Compound was evaluated for antitumor activity against mice implanted with lymphatic leukemia P388 cells (10e6 tumor cells) after intraperitoneal administration of 200 mg/kg per injection; format: functional; conditions: Mus musculus, P388, ip
[4] = Compound's concentration required to inhibit proliferation of cultured KB cells to 50% growth during 48 hours.; format: functional, cell-based; conditions: Homo sapiens
P388 [5] = experiment: Compound was evaluated for antitumor activity against mice implanted with lymphatic leukemia P388 cells (10e6 tumor cells) after intraperitoneal administration of 100 mg/kg per injection (1-5 days); format: functional; conditions: Mus musculus, P388, ip; procedure, shortened: as §1
L1210 [6] = experiment: Effect on the mitosis of cultured L1210 cells measured in metaphase at 12 hours and 0 uM concentration; format: functional, Mus musculus
Procedure, shortened: (§2)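 Cultured L1210 cells were exposed for 12 h to 0, 3, 10, 30, 50 or 100 μM agent. Read-out was the percentage of cells in metaphase.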

L1210 [7] = experiment: Effect on the mitosis of cultured L1210 cells measured in metaphase at 12 hours and 50 uM concentration; format: functional, Mus musculus; procedure, shortened: as §2
L1210 [8] = experiment: Effect on the mitosis of cultured L1210 cells measured in metaphase at 12 hours and 100 uM concentration; format: functional, Mus musculus; procedure, shortened: as §2
L1210 [9] = experiment: Effect on the mitosis of cultured L1210 cells measured in metaphase at 12 hours and 30 uM concentration; format: functional, Mus musculus; procedure, shortened: as §2
L1210 [10] = experiment: Effect on the mitosis of cultured L1210 cells measured in metaphase at 12 hours and 10 uM concentration; format: functional, Mus musculus; procedure, shortened: as §2
L1210 [11] = experiment: Effect on the mitosis of cultured L1210 cells measured in metaphase at 12 hours and 3 uM concentration; format: functional, Mus musculus; procedure, shortened: as §2
L1210 [12] = experiment: Compound was evaluated for antitumor activity against mice implanted with lymphatic leukemia L1210 cells (10e6 tumor cells) after intraperitoneal administration of 200 mg/kg per injection (1-15 days); conditions: Mus musculus, L1210, ip
HEp-2 = experiment: Compound's concentration required to inhibit proliferation of cultured HEP-2 cells to 50% growth during 48 hours.; format: functional, cell-based; conditions: Homo sapiens, HEp-2, 48 h
P388 [13] = experiment: Compound was evaluated for antitumor activity against mice implanted with lymphatic leukemia P388 cells (10e6 tumor cells) after intraperitoneal administration of 2 mg/kg per injection (1-5 days); format: functional; conditions: Mus musculus, P388, ip; procedure, shortened: as §1
P388 [14] = experiment: Compound was evaluated for antitumor activity against mice implanted with lymphatic leukemia P388 cells (10e6 tumor cells) after intraperitoneal administration of 200 mg/kg per injection (highest dose tested); format: functional; conditions: Mus musculus, P388, ip
Procedure, shortened: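 Mice implanted ip with 10⁶ P388 leukemia cells and treated ip on days 1-5. % increase in life span is reported at the highest dose tested.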

Row | IC50 (L1210 [1]) | Compound | other results
1 | 21 µM | CCOC(=O)Nc1cc(NC(C)C(O)c2ccc3c(c2)OCO3)c([N+](=O)[O-])c(N)n1 (stereo unspecified) | 
2 |  | CCOC(=O)Nc1cc(N)c([N+](=O)[O-])c(N)n1 | ILS at 200 mg/kg (P388 [3]): 0%; IC50 [4]: 48 µM
3 | 22 µM | CCOC(=O)Nc1cc(NC(CC)C(O)c2ccccc2)c([N+](=O)[O-])c(N)n1 (stereo unspecified) | 
4 | 31 µM | CCCCC(Nc1cc(NC(=O)OCC)nc(N)c1[N+](=O)[O-])C(C)=O (stereo unspecified) | 
5 | > 100 µM | COc1ccc(/C(=N/O)C(C)N)cc1 (stereo unspecified) | 
6 | 69 µM | CCOC(=O)Nc1cc(NC(C)C(=O)c2ccc3c(c2)OCO3)c([N+](=O)[O-])c(N)n1 (stereo unspecified) | 
7 | 55 µM | CCCCC(O)C(C)Nc1cc(NC(=O)OCC)nc(N)c1[N+](=O)[O-] (stereo unspecified) | 
8 | 12 µM | CCOC(=O)Nc1cc(NC(C)C(O)c2ccc(O)cc2)c([N+](=O)[O-])c(N)n1 (stereo unspecified) | 
9 |  | CCOC(=O)Nc1cc(NCCc2ccccc2)c(N)c(N)n1 | IC50 [4]: 75 µM
10 | 56 µM | CCCCC(Nc1cc(NC(=O)OCC)nc(N)c1[N+](=O)[O-])C(C)O (stereo unspecified) | 
11 | 54 µM | CCCCC(=O)C(C)Nc1cc(NC(=O)OCC)nc(N)c1[N+](=O)[O-] (stereo unspecified) | 
12 | 26 µM | CCOC(=O)Nc1cc(N[C@@H](C)/C(=N\O)c2ccc(O)cc2)c([N+](=O)[O-])c(N)n1 | 
13 | 53 µM | CCOC(=O)Nc1cc(NC(C)C(O)Cc2ccccc2)c([N+](=O)[O-])c(N)n1 (stereo unspecified) | 
14 | 24 µM | CCOC(=O)Nc1cc(N[C@@H](C)C(=O)c2ccc(O)cc2)c([N+](=O)[O-])c(N)n1 | 
15 | 44 µM | CCOC(=O)Nc1cc(N[C@H](C)C(=O)c2ccc(O)cc2)c([N+](=O)[O-])c(N)n1 | 
16 |  | CCOC(=O)Nc1cc(NC(c2ccccc2)c2ccccc2)c(N)c(N)n1 | ILS at 200 mg/kg (L1210 [12]): 0%; IC50 (HEp-2): 260 nM
17 |  | CCOC(=O)Nc1cc(N/N=C/c2ccccc2)c(N)c(N)n1 | ILS at 200 mg/kg (P388 [3]): 3%
18 | 21 µM | CCOC(=O)Nc1cc(NC(C)C(O)COc2ccccc2)c(N)c(N)n1 (stereo unspecified) | 
19 | > 100 µM | CCOC(=O)Nc1cc(NC(CC)C(=O)c2ccccc2)c([N+](=O)[O-])c(N)n1 (stereo unspecified) | 
20 | 89 µM | CCOC(=O)Nc1cc(NC(C)C(=O)COc2ccccc2)c([N+](=O)[O-])c(N)n1 (stereo unspecified) | 
21 | 55 µM | CCOC(=O)Nc1cc(NC(C)C(O)COc2ccccc2)c([N+](=O)[O-])c(N)n1 (stereo unspecified) | 
22 |  | CCOC(=O)Nc1cc(NCCc2ccccc2)c([N+](=O)[O-])c(N)n1 | IC50 [4]: > 100 µM
23 | > 100 µM | CCOC(=O)Nc1cc(NN(C)C(=N)c2ccccc2)c([N+](=O)[O-])c(N)n1 | 
24 | 45 µM | CCOC(=O)Nc1cc(NC(/C(=N/O)c2ccccc2)c2ccccc2)c([N+](=O)[O-])c(N)n1 (stereo unspecified) | 
25 |  | CC[C@]1(O)C[C@H]2CN(CCc3c([nH]c4ccccc34)[C@@](C(=O)OC)(c3cc4c(cc3OC)N(C=O)[C@H]3[C@@](O)(C(=O)OC)[C@H](OC(C)=O)[C@]5(CC)C=CCN6CC[C@]43[C@@H]65)C2)C1 [VINCRISTINE] | ILS at 2 mg/kg (P388 [13]): 85%

Row | Compound | IC50 (L1210 [1]) | other results
26 | CCOC(=O)Nc1cc(NC(C)C(=O)Cc2ccccc2)c([N+](=O)[O-])c(N)n1 (stereo unspecified) | 10 µM | ILS at 200 mg/kg (P388 [2]): 10%
27 | CCOC(=O)Nc1cc(NC(C)C(=O)c2ccc(O)cc2)c([N+](=O)[O-])c(N)n1 (stereo unspecified) | 1.2 µM | ILS at 100 mg/kg (P388 [5]): 71%
28 | CCOC(=O)Nc1cc(N[C@H](C)[C@@H](O)c2ccc(O)cc2)c([N+](=O)[O-])c(N)n1 | 23 µM | ILS at 200 mg/kg (P388 [2]): 0%
29 | CCOC(=O)Nc1cc(N[C@@H](C)[C@H](O)c2ccccc2)c([N+](=O)[O-])c(N)n1 | 7.8 µM | ILS at 200 mg/kg (P388 [2]): 53%
30 | CCOC(=O)Nc1cc(N[C@H](C)[C@@H](O)c2ccccc2)c([N+](=O)[O-])c(N)n1 | 31 µM | ILS at 200 mg/kg (P388 [2]): 0%
31 | CCCCC(O)C(C)Nc1cc(NC(=O)OCC)nc(N)c1N (stereo unspecified) | 18 µM | ILS at 200 mg/kg (P388 [2]): 10%
32 | CCOC(=O)Nc1cc(N[C@H](C)[C@@H](O)c2ccc(O)cc2)c(N)c(N)n1 | 51 µM | ILS at 200 mg/kg (P388 [2]): 0%
33 | CCOC(=O)Nc1cc(N[C@H](C)C(=O)c2ccccc2)c([N+](=O)[O-])c(N)n1 | 24 µM | ILS at 200 mg/kg (P388 [2]): 0%
34 | CCOC(=O)Nc1cc(NC(C)/C(=N/O)c2cccc([N+](=O)[O-])c2)c([N+](=O)[O-])c(N)n1 (stereo unspecified) | 32 µM | ILS at 100 mg/kg (P388 [5]): 25%; Cells in metaphase (L1210 [6]): 2%; Cells in metaphase (L1210 [7]): 6%; Cells in metaphase (L1210 [8]): 1%; Cells in metaphase (L1210 [9]): 2%; Cells in metaphase (L1210 [10]): 2%; Cells in metaphase (L1210 [11]): 4%
35 | CCOC(=O)Nc1cc(N[C@@H](C)[C@H](O)c2ccc(O)cc2)c([N+](=O)[O-])c(N)n1 | 12 µM | ILS at 200 mg/kg (P388 [2]): 20%
36 | CCOC(=O)Nc1cc(N[C@H](C)[C@@H](O)c2ccccc2)c(N)c(N)n1 | 5.9 µM | ILS at 200 mg/kg (P388 [2]): 10%
37 | CCOC(=O)Nc1cc(N[C@@H](C)/C(=N/O)c2ccc(O)cc2)c([N+](=O)[O-])c(N)n1 | 6.7 µM | ILS at 2 mg/kg (P388 [13]): 90%
38 | CCCCC(Nc1cc(NC(=O)OCC)nc(N)c1N)C(C)O (stereo unspecified) | 1.7 µM | ILS at 200 mg/kg (P388 [14]): 45%
39 | CCOC(=O)Nc1cc(N[C@@H](C)[C@H](O)c2ccc(O)cc2)c(N)c(N)n1 | 0.62 µM | ILS at 100 mg/kg (P388 [5]): 58%
